Laboratory results taken from ChEMBL document CHEMBL4017491, “Phthalazino[1,2-b]quinazolinones as p53 Activators: Cell Cycle Arrest, Apoptotic Response and Bak-Bcl-xl Complex Reorganization in Bladder Cancer Cells” (J Med Chem, 2017).
Active and inactive are the calls of the source. The calls are words filed in the database; no cut-off is given here.

Key:
[1] = test system: T-24; assay: Cell cycle arrest in human T24 cells assessed as accumulation at S/G2 phase at 1 to 10 uM after 48 hrs by propidium iodide staining based FACS analysis; assay type: functional
In short: (§1)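 Cells treated with 1−10 μM for 48 h, trypsinized, and fixed in 70% ethanol. Stained with 50 μg/mL propidium iodide and phase distribution analyzed by flow cytometry. Mean ± SD from three independent measurements.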

[2] = test system: J82; assay: Cell cycle arrest in human J82 cells assessed as accumulation at G1 phase at 1 uM after 48 hrs by propidium iodide staining based FACS analysis (reference value: 42.29 %); assay type: functional; in short: as §1
[3] = test system: J82; assay: Cell cycle arrest in human J82 cells assessed as accumulation at S phase at 10 uM after 48 hrs by propidium iodide staining based FACS analysis (reference value: 46.79 %); assay type: functional; in short: as §1
[4] = test system: PC-3; assay: Antiproliferative activity against p53 null human PC3 cells by MTT assay; assay type: functional, cell-based
In short: (§2)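 Cell lines cultured in RPMI 1640 with 10% FBS. Viability read by MTT (5 mg/mL, 4 h at 37 °C), with formazan dissolved in DMSO and absorbance taken at 490 nm. Viability (%) = A490 treated / A490 control × 100. IC50 taken from dose-response curves, from three independent experiments each run in triplicate.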

[5] = test system: T-24; assay: Antiproliferative activity against human T24 cells harboring scRNA after 48 hrs by MTT assay; assay type: functional, cell-based
In short: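 T24 cells pre-exposed to p53-siRNA or scrambled RNA for 24 h, then treated with a concentration series for 48 h. Proliferation measured by MTT read at 490 nm, expressed as % of control absorbance.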

[6] = test system: T-24; assay: Cell cycle arrest in human T24 cells assessed as effect on CDK4 expression up to 10 uM after 24 hrs by Western blot analysis; assay type: functional, cell-based
In short: (§3)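 T24 cells, 3 × 10^5 per well, grown to 85−95% confluence, then exposed to 0−10 μM for 24 h. Whole-cell extracts in sample buffer run on SDS-polyacrylamide gels and transferred to nitrocellulose. Blots probed with primary antibodies and AP-linked anti-rabbit IgG, detected by ECL. Blots stripped and reprobed for β-actin as loading control.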

[7] = test system: T-24; assay: Induction of apoptosis in human T24 cells by Annexin V-FITC/propidium iodide based flow cytometric analysis; assay type: functional, cell-based
[8] = test system: T-24; assay: Induction of apoptosis in human T24 cells assessed as live cells at 1 uM by Annexin V-FITC/propidium iodide based flow cytometric analysis (reference value: 89.5%); assay type: functional
[9] = test system: T-24; assay: Induction of apoptosis in human T24 cells assessed as increase in bim level up to 10 uM after 24 hrs by Western blot analysis; assay type: functional, cell-based
In short: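 T24 cells (3 × 10^5 per well) grown to 85–95% confluence, then exposed 24 h to 0–10 μM. Whole-cell extracts run on SDS-PAGE and blotted to nitrocellulose. Probed with the indicated antibodies and AP-linked anti-rabbit IgG, with ECL detection. Blots stripped and reprobed for β-actin as loading control.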

[10] = test system: T-24; assay: Effect on Bcl-2 expression in human T24 cells up to 10 uM after 24 hrs by Western blot analysis; assay type: functional, cell-based; in short: as §3
[11] = test system: HepG2; assay: Antiproliferative activity against human HepG2 cells by MTT assay; assay type: functional, cell-based; in short: as §2
[12] = test system: HepG2; assay: Antitumor activity against human HepG2 cells xenografted in BALB/C nude mouse assessed as tumor growth inhibition at 12 mg/kg, ip administered every 2 days for 16 days relative to control; assay type: functional; conditions: read-out: TGI
In short: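 Male BALB/c nude mice, 6 weeks old, given subcutaneous flank injections of 5 × 10^6 HepG2 cells. Mice with 80−200 mm3 tumors randomized, n = 6 per group, and dosed ip every other day with 6 or 12 mg/kg. Vehicle 5% DMSO in saline; HCPT 6 mg/kg as positive control. Tumor volume (lw²/2) and body weight measured three times weekly.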

[13] = test system: Mus musculus; assay: Toxicity in BALB/C nude mouse xenografted with human HepG2 cells assessed as change in body weight at 6 mg/kg, ip administered every 2 days for 16 days; assay type: organism-based; conditions: in vivo
In short: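 HepG2-xenografted male BALB/C nude mice treated ip at 6 mg/kg every 2 days; vehicle was 5% DMSO in saline. Body weight recorded three times weekly and at the end of treatment.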

[14] = test system: T-24; assay: Downregulation of Bak protein expression in human T24 cells at 10 uM after 24 hrs by Western blot method; assay type: functional, cell-based; in short: as §3
[15] = test system: T-24; assay: Induction of DNA damage in human T24 cells assessed as gammaH2AX level up to 10 uM by immunoblot analysis; assay type: functional, cell-based
[16] = test system: T-24; assay: Induction of membrane disruption in human T24 cells at 1 to 10 uM after 1 hr by propidium iodide staining based FACS analysis; assay type: functional, cell-based
In short: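 T24 cells exposed 1 h to 1–10 μM, then trypsinised and washed in PBS. Resuspended in 50 μg/mL propidium iodide in PBS and analysed immediately by flow cytometry with a 488 nm argon laser.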

[17] = test system: T-24; assay: Effect on cell cycle distribution in human T24 cells assessed as live cells at 1 uM after 1 hr by Annexin V-FITC/propidium iodide staining based FACS analysis (reference value: 98.3%); assay type: functional
[18] = test system: T-24; assay: Effect on cell cycle distribution in human T24 cells assessed as late necrotic cells at 1 uM after 1 hr by Annexin V-FITC/propidium iodide staining based FACS analysis (reference value: 1.71%); assay type: functional
[19] = test system: T-24; assay: Effect on cell cycle distribution in human T24 cells assessed as early apoptotic cells at 5 uM after 1 hr by Annexin V-FITC/propidium iodide staining based FACS analysis relative to control; assay type: functional
[20] = test system: T-24; assay: Effect on cell cycle distribution in human T24 cells assessed as late apoptotic cells at 10 uM after 1 hr by Annexin V-FITC/propidium iodide staining based FACS analysis relative to control; assay type: functional
[21] = test system: T-24; assay: Effect on cell cycle distribution in human T24 cells assessed as late necrotic cells at 10 uM after 1 hr by Annexin V-FITC/propidium iodide staining based FACS analysis (reference value: 1.71%); assay type: functional
[22] = target: Cellular tumor antigen p53 (Homo sapiens) (UniProt P04637); assay: Activation of p53 in human T24 cells assessed as decrease in MDM2 protein level up to 10 uM after 24 hrs by Western blot analysis; assay type: cell-based; in short: as §3
[23] = test system: T-24; assay: Induction of apoptosis in human T24 cells assessed as live cells at 5 uM by Annexin V-FITC/propidium iodide based flow cytometric analysis (reference value: 89.5%); assay type: functional
[24] = test system: T-24; assay: Induction of apoptosis in human T24 cells assessed as late apoptotic cells at 5 uM by Annexin V-FITC/propidium iodide based flow cytometric analysis (reference value: 0.193%); assay type: functional
[25] = test system: T-24; assay: Induction of apoptosis in human T24 cells assessed as live cells at 10 uM by Annexin V-FITC/propidium iodide based flow cytometric analysis (reference value: 89.5%); assay type: functional
[26] = test system: T-24; assay: Induction of apoptosis in human T24 cells assessed as early apoptotic cells at 10 uM by Annexin V-FITC/propidium iodide based flow cytometric analysis (reference value: 1.79%); assay type: functional
[27] = test system: T-24; assay: Induction of apoptosis in human T24 cells assessed as late apoptotic cells at 10 uM by Annexin V-FITC/propidium iodide based flow cytometric analysis (reference value: 0.193%); assay type: functional
[28] = test system: T-24; assay: Induction of apoptosis in human T24 cells assessed as activation of caspase-3 at 10 uM by FITC-DEVD-FMK based flow cytometric analysis (reference value: 2.8%)

Chain of Cellular tumor antigen p53 (Homo sapiens) (P04637 whole entry, looked up): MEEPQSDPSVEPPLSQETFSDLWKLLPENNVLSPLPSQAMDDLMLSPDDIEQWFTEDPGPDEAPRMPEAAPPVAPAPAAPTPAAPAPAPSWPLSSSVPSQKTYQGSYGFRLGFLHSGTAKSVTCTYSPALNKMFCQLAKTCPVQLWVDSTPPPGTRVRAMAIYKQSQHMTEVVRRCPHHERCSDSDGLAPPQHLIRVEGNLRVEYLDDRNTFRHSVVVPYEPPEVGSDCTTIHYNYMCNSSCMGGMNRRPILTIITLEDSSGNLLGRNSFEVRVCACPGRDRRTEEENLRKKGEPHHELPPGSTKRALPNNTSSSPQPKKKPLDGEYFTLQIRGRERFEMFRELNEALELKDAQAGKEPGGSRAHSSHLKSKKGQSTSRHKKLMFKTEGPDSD

CN(C)CCNc1nn2c(=O)c3cc(Br)ccc3nc2c2ccccc12 was tested, and the Activity [1] was “Active”, the Activity [2] was 48.49% and the Activity [3] was 64.2%. The Activity [4] was “inactive”, the Activity [5] was “Dose-dependent effect” and the Activity [6] was “inactive”. The Activity [7] was “Dose-dependent effect”, the Activity [8] was 83.7% and the Activity [9] was “Active”. The Activity [10] was “inactive”, the IC50 [11] was 3.8 µM and the inhibition in vivo at 12 mg/kg [12] was 61.3%. The Activity [13] was “Non-Toxic”, the Activity [14] was “Active” and the Activity [15] was “inactive”. The Activity [16] was “inactive”, the Activity [17] was 93.5% and the Activity [18] was 6.54%. For the same compound, the Activity [19] was 0%, the Activity [20] was 0% and the Activity [21] was 13.4%. For the same compound, the Activity [22] was “Active”, the Activity [23] was 62.8% and the Activity [24] was 10.2%. For the same compound, the Activity [25] was 21.8%, the Activity [26] was 29.4% and the Activity [27] was 40.7%. The Activity [28] was 50%.
